Here are results for 2 compounds from ChEMBL document CHEMBL5038582, “Adamantyl Isothiocyanates as Mutant p53 Rescuing Agents and Their Structure-Activity Relationships” (J Med Chem, 2021).

A short description of data set [1]: Octanol-water partition coefficient, logP of the compound by HPLC-MS analysis. In kind it is physicochemical. The settings on record: 18 h. In short, it runs like this:
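Compound (10 µL of 10 mM DMSO stock) added to 0.5 mL octanol plus 0.5 mL sodium phosphate buffer pH 7.4. Stirred 18 h, centrifuged 2 h at 3600 rpm. Concentration in each phase measured by LC-MS on a C18 column.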

Data set [2] concerns MDA-MB-468. Nature of the data set: Induction of apoptosis in human MDA-MB-468 cells expressing p53 R273H mutant assessed as increase in level of cleaved PARP1 level at 6 to 12 uM measured after 24 hrs by western blotting analysis. In kind it is functional, cell-based. To be noted: dose 6-12 µM. A digest of the protocol:
(§1)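 Cells treated with DMSO or compound at 6 or 12 µM for 24 h, then lysed in Tris-Cl pH 8.0/NaCl/glycerol/NP-40/EDTA buffer with protease inhibitors. 100 µg lysate resolved on 4-12% SDS-PAGE and blotted to PVDF. Probed with anti-PARP or anti-caspase 3, then HRP secondary and ECL. GAPDH reprobe as control.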

Data set [3] addresses Cellular tumor antigen p53 (Homo sapiens) (UniProt P04637). The experiment in a line: Activation of p53 in human MCF7 cells assessed as increase in NOXA mRNA expression at 6 uM incubated for 4 hrs by qRT-PCR analysis. To be noted: filed as activator. In kind it is cell-based. In short, it runs like this:
(§2)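 Cells treated with DMSO or 6 µM test compound for 4 h. RNA extracted, cDNA synthesised, transcript measured by TaqMan qRT-PCR and normalised to GAPDH. Averages from triplicates of repeated experiments, with standard deviation.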
In general terms: Quantitative PCR measures a nucleic acid by following its amplification.

For data set [4] the target is unchanged. The experiment in a line: Activation of p53 in human MCF7 cells assessed as increase in MDM2 mRNA expression at 6 uM incubated for 4 hrs by qRT-PCR analysis. Format: cell-based. The settings on record: filed as activator. In short, it runs like this: as §2
For data set [5], the system named is MCF7. The experiment in a line: Induction of apoptosis in human MCF7 cells expressing wild type p53 assessed as increase in cleaved PARP1 level at 6 to 12 uM measured after 24 hrs by western blotting analysis. Format: functional, cell-based. The settings on record: dose 6-12 µM. A digest of the protocol:
as §1
For orientation: In western blotting, separated proteins are transferred to a membrane and probed.

Data set [6] relates to Cellular tumor antigen p53 (Homo sapiens), P04637 [R273H]. Nature of the data set: Reactivation of transactivation function to p53 R273H mutant in human MDA-MB-468 cells assessed as increase in MDM2 mRNA expression at 6 uM incubated for 4 hrs by qRT-PCR analysis. Format: cell-based. The settings on record: filed as activator. In short, it runs like this:
as §2

The test system is the same in data set [7]. Nature of the data set: Reactivation of transactivation function to p53 R273H mutant in human MDA-MB-468 cells assessed as increase in NOXA mRNA expression at 6 uM incubated for 4 hrs by qRT-PCR analysis. In kind it is cell-based. The settings on record: filed as activator. A digest of the protocol:
as §2

Data set [8] deals with MDA-MB-468. Nature of the data set: Induction of apoptosis in human MDA-MB-468 cells expressing p53 R273H mutant assessed as decrease in level of uncleaved PARP1 level at 6 to 12 uM measured after 24 hrs by western blotting analysis. Format: functional, cell-based. The settings on record: dose 6-12 µM. In short, it runs like this:
as §1

Data set [9] has as its system MDA-MB-468. The experiment in a line: Antiproliferative activity against human MDA-MB-468 cells expressing p53 R273H mutant assessed as inhibition of cell growth incubated for 24 to 72 hrs by WST-1 assay. Format: functional, cell-based. In short, it runs like this:
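WST-1 proliferation assay. Compound diluted in DMSO and added to cells at 1% DMSO final. 4,000 cells/well in duplicate; DMSO-only wells as control, cell-free medium wells for background.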
Background: Tetrazolium dyes change colour on reduction, which living cells bring about.

The test system of a further data set is MCF-10A. The experiment in a line: Cytotoxicity against human MCF10A cells expressing wild type p53 assessed as inhibition of cell growth at 10 to 50 uM incubated for 24 to 72 hrs by WST-1 assay. Format: functional, cell-based. The settings on record: dose 10-50 µM, time 24-72 hrs.
In data set [10] the test system is MDA-MB-468. Nature of the data set: Induction of apoptosis in human MDA-MB-468 cells expressing p53 R273H mutant assessed increase in number of Annexin-V stained cells at 6 to 12 uM incubated for 24 hrs by AnnexinV-FITC and PI staining based flow cytometry. In kind it is functional, cell-based. The settings on record: dose 6-12 µM. In short, it runs like this: (§3)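 24 h treatment, DMSO control. Cells scraped, washed in PBS, then given fluorochrome-conjugated Annexin V for 15 min at RT in the dark, followed by PI (0.1 µg/ml) in binding buffer. Read by flow cytometry on LSRFortessa. Annexin V-positive cells expressed relative to the DMSO control.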

Data set [11] deals with Cellular tumor antigen p53 (Homo sapiens), P04637 [R273H]. Nature of the data set: Reactivation of transactivation function to p53 R273H mutant in human MDA-MB-468 cells assessed as increase in p21 mRNA expression at 6 uM incubated for 4 hrs by qRT-PCR analysis. To be noted: filed as activator. In kind it is cell-based. In short, it runs like this:
as §2

Data set [12] has as its system MDA-MB-231. The experiment in a line: Induction of apoptosis in human MDA-MB-231 cells expressing p53 R280K mutant assessed fold increase in number of Annexin-V stained cells at 6 to 12 uM incubated for 24 hrs by AnnexinV-FITC and PI staining based flow cytometry relative to control. In kind it is functional. To be noted: dose 6-12 µM. In short, it runs like this:
as §3

The test system of data set [13] is MCF7. Nature of the data set: Cell cycle arrest in human MCF7 cells expressing wild type p53 assessed as accumulation of cells at G2/M phase at 6 uM measured after 24 hrs by PI staining based flow cytometry (reference value: 21.3%). In kind it is functional.
Data set [14] has as its system MDA-MB-468. The experiment in a line: Antiproliferative activity against human MDA-MB-468 cells transfected with non-specific siRNA assessed as inhibition of cell growth at 5 to 25 uM measured after 24 hrs by WST-1 assay. Format: functional, cell-based. The settings on record: dose 5-25 µM. A digest of the protocol:
(§4)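 MDA-MB-468 cells plated at 50-60% confluence 24 h before transfection. p53 SMARTpool or non-specific siRNA (0.430 nmol) given with Lipofectamine 2000 in Opti-MEM for 5 h, repeated after 24 h. Drug or DMSO added 72 h after the first transfection. Proliferation read by WST-1, % of DMSO control.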

Data set [15] concerns MDA-MB-468. The experiment in a line: Cell cycle arrest in human MDA-MB-468 cells expressing p53 R273H mutant assessed as accumulation of cells at G1 phase at 6 uM measured after 24 hrs by PI staining based flow cytometry (reference value: 30.6%). In kind it is functional.
The subject of data set [16] is MCF7. The experiment in a line: Downregulation of p53 expression in human MCF7 cells at 6 to 12 uM measured after 24 hrs by immunoblot analysis. The settings on record: dose 6-12 µM. In kind it is functional, cell-based. In short, it runs like this: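 24 h exposure to 6 or 12 μM, DMSO control. Lysis in Tris pH 8.0/NaCl/glycerol/NP-40/EDTA buffer with protease inhibitors. 20 µg (MDA-MB-231, MDA-MB-468) or 50 µg (MCF-7) of lysate run on 4-12% SDS-PAGE. Blot probed with p53 DO-1, GAPDH used for reprobe/loading. Triplicate experiments.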

For data set [17], the system named is MDA-MB-468. Nature of the data set: Antiproliferative activity against human MDA-MB-468 cells transfected with p53 siRNA assessed as inhibition of cell growth at 5 to 25 uM measured after 24 hrs by WST-1 assay. To be noted: dose 5-25 µM. In kind it is functional, cell-based. A digest of the protocol:
as §4

Data set [18] has as its system MDA-MB-231. Nature of the data set: Cell cycle arrest in human MDA-MB-231 cells expressing p53 R280K mutant assessed as accumulation of cells at G1 phase at 6 uM measured after 24 hrs by PI staining based flow cytometry (reference value: 42.9%).
For data set [19], the system named is MDA-MB-468. Nature of the data set: Induction of apoptosis in human MDA-MB-468 cells expressing p53 R273H mutant assessed fold increase in number of Annexin-V stained cells at 6 to 12 uM incubated for 24 hrs by AnnexinV-FITC and PI staining based flow cytometry relative to control. In kind it is functional. To be noted: dose 6-12 µM. A digest of the protocol:
as §3

The structures appear in SMILES notation. pIC50: −log10 of the molar value. Activity calls are given as the source filed them. The rule behind the calls is not given here.

In the case of `[Se]=C=NCCC12CC3CC(CC(C3)C1)C2`, the logP (as a rule, the decadic logarithm of the partition coefficient of the neutral form, usually between octanol and water) in data set [1] came to 4.05. The outcome (in the data set with MDA-MB-468 [2]; in data set [3]; in data set [4]; in [6]; in [7]; in the data set with MDA-MB-468 [8]) was Active. Also, the outcome (with MDA-MB-468 [10]; in data set [11]) was Active. The result in the data set with MCF7 [5] and in the data set with MCF-10A was inactive. Besides, the pIC50 (usually the negative decadic logarithm of the IC50, by convention in mol/L) in the data set on MDA-MB-468 [9] was 5.22.

In the case of `S=C=NCCCC12CC3CC(CC(C3)C1)C2`, the “fold change (FC)” value with MDA-MB-231 [12] and in the data set on MDA-MB-468 [19] was 2 in each case. For the same compound, the result (in the data set with MDA-MB-468 [2]; in the data set with MDA-MB-468 [14]; in data set [3]; in data set [4]; in data set [6]; in data set [7]) was Active. Moreover, the outcome (with MDA-MB-468 [8]; in [11]) was Active. Besides, the Activity with MCF7 [13] stood at 24.3%; in the data set on MDA-MB-468 [15], 53.2%; with MDA-MB-231 [18], 48.2%. Besides, the result with MCF7 [5], in the data set with MDA-MB-468 [17] and in the data set with MCF-10A was inactive. In addition, in the data set on MCF7 [16], the inhibition entry is “inactive”. For the same compound, the pIC50 with MDA-MB-468 [9] was 4.92.
